What is called MIC is the lowest concentration that inhibits growth of the organism. As usually defined, the IC50 is the concentration that gives 50% inhibition.

These results are taken from ChEMBL document CHEMBL1240463, “Synthesis and biological evaluation of (+)-labdadienedial, derivatives and precursors from (+)-sclareolide” (Eur J Med Chem, 2010).

One assay deals with Fusarium oxysporum. The assay is described as follows: Antifungal activity against Fusarium oxysporum ATCC 48112 after 48 hrs by CLSI M38-A assay. The note with it: ATCC 48112, 48 h.
In assay [1] the test system is Vero. Put plainly: Selectivity index, ratio of IC50 for green monkey Vero cells over IC50 for human HeLa cells. The format is functional. In short, it runs like this: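 Selectivity index is the Vero IC50 divided by the HeLa IC50. Both IC50s come from the 48 h MTT assay, each from linear-regression dose-effect curves.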
Assay [2] has as its system Candida albicans. Put plainly: Antifungal activity against Candida albicans ATCC 10231 at 100 ug/mL after 24 hrs by AFSTEUCAST assay. The format is functional, organism-based.
Assay [3] concerns Candida tropicalis. Put plainly: Antifungal activity against Candida tropicalis CECT 11901 at 100 ug/mL after 24 hrs by AFSTEUCAST assay. In kind it is functional, organism-based.
A further assay deals with HeLa. Put plainly: Cytotoxicity against human HeLa cells after 48 hrs by MTT assay. The format is functional, cell-based. The procedure, abridged:
(§1)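 MTT colorimetric assay. HeLa (ATCC CCL-2) and Vero (ATCC CCL-81) cells were grown in MEM with 10% FBS at 37 °C, 5% CO2, then seeded at 1.5×10^4 (HeLa) or 1.25×10^4 (Vero) cells/well. Compound dilutions were added after 24 h and incubated 48 h more. Cell controls had 0.05% DMSO; vincristine was the reference. IC50 came from linear-regression dose-effect curves, mean ± S.E.M. of at least four dilutions in quadruplicate.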

For assay [4], the system named is Vero. Put plainly: Cytotoxicity against african green monkey Vero cells after 48 hrs by MTT assay. In kind it is cell-based. Particulars: Chlorocebus sabaeus. In short, it runs like this:
as §1

In another assay the test system is Aspergillus terreus. Put plainly: Antifungal activity against Aspergillus terreus CDC 317 at 100 ug/mL after 48 hrs by CLSI M38-A assay.
The test system of the next assay is Aspergillus flavus. The assay is described as follows: Antifungal activity against Aspergillus flavus ATCC 204304 at 100 ug/mL after 48 hrs by CLSI M38-A assay.
A further assay relates to Trichophyton rubrum. The assay is described as follows: Antifungal activity against Trichophyton rubrum ATCC 28188 after 6 days by CLSI M38-A assay. The note with it: ATCC 28188, 6 days.
Assay [5] has as its system Candida parapsilosis. The assay is described as follows: Antifungal activity against Candida parapsilosis ATCC 22019 at 100 ug/mL after 24 hrs by AFSTEUCAST assay. The format is functional, organism-based.
Assay [6] concerns Trichophyton mentagrophytes. Put plainly: Antifungal activity against Trichophyton mentagrophytes ATCC 24198 after 6 days by CLSI M38-A assay. Particulars: ATCC 24198, 6 days.
In another assay the test system is Aspergillus fumigatus. Put plainly: Antifungal activity against Aspergillus fumigatus ATCC 204305 after 48 hrs by CLSI M38-A assay. Particulars: ATCC 204305, 48 h.
Assay [7] relates to Pichia kudriavzevii. The assay is described as follows: Antifungal activity against Candida krusei ATCC 6258 at 100 ug/mL after 24 hrs by AFSTEUCAST assay. In kind it is functional, organism-based.
The next assay has as its system SNU1. The assay is described as follows: Cytotoxicity against human SNU1 cells. The format is functional, cell-based.
The subject of a further assay is P388. The assay is described as follows: Cytotoxicity against mouse P388 cells. In kind it is functional, cell-based.
For a further assay, the system named is B16. The assay is described as follows: Cytotoxicity against mouse B16 cells. In kind it is functional, cell-based.
The next assay concerns KB. The assay is described as follows: Cytotoxicity against human KB cells. Particulars: read-out: ED50 (the source's name). The format is functional.
The test system of assay [8] is Candida tropicalis. The assay is described as follows: Antifungal activity against Candida tropicalis CECT 11901 at 12.5 ug/mL after 24 hrs by AFSTEUCAST assay. The format is functional, organism-based.
For a further assay, the system named is Human alphaherpesvirus 1. The assay is described as follows: Antiviral activity against HSV1 infected in Vero cells assessed reduction factor at 12.5 ug/ml after 36 hrs by end-point titration technique relative to control. In kind it is functional. In short, it runs like this:
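HSV-1 (CDC) end-point titration on Vero cells. Two-fold compound dilutions were mixed with one infection dose of virus (TCID50/0.1 mL) for 0.5 h at 37 °C. The mixture was added to confluent monolayers and incubated 36 h at 37 °C, 5% CO2. Reduction factor is the virus titer without compound divided by the titer with compound.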

The subject of assay [9] is Pichia kudriavzevii. The assay is described as follows: Antifungal activity against Candida krusei ATCC 6258 at 6.25 ug/mL after 24 hrs by AFSTEUCAST assay. In kind it is functional, organism-based.
Assay [10] deals with Candida albicans. Put plainly: Antifungal activity against Candida albicans ATCC 10231 at 12.5 ug/mL after 24 hrs by AFSTEUCAST assay. In kind it is functional, organism-based.
The subject of assay [11] is Candida parapsilosis. The assay is described as follows: Antifungal activity against Candida parapsilosis ATCC 22019 at 6.25 ug/mL after 24 hrs by AFSTEUCAST assay. The format is functional, organism-based.

Molecules are shown by their SMILES. Values after ≈ are worked out from the molar mass of the structure shown. Active and inactive are the calls of the source. No cut-off for these calls is given here.

Regarding `CON(C)C(=O)C[C@H]1[C@@]2(C)CCCC(C)(C)[C@@H]2CC[C@]1(C)O` [WEINREB'S AMIDE], the MIC against Fusarium oxysporum was over 100 µg/mL; in the assay with Trichophyton rubrum it was 50 µg/mL (≈ 161 µM); in [6], 39.7 µg/mL (≈ 127 µM); in the assay on Aspergillus fumigatus, 50 µg/mL (≈ 161 µM). For the same compound, the “Selectivity Index” value in the assay on Vero [1] came out at 1.23. The result in the assay with Candida albicans [2], in the assay with Candida tropicalis [3], with Aspergillus terreus, in the assay with Aspergillus flavus, in the assay on Candida parapsilosis [5] and in the assay with Pichia kudriavzevii [7] was inactive. Moreover, the results for the IC50 in the assay on HeLa and in the assay with Vero [4] were 66.8 µg/mL (≈ 214 µM) and 82 µg/mL (≈ 263 µM), respectively.

`CCC(C)n1ncn(-c2ccc(N3CCN(c4ccc(OCC5COC(Cn6cncn6)(c6ccc(Cl)cc6Cl)O5)cc4)CC3)cc2)c1=O` (stereo not given) [ITRACONAZOLE] yielded an MIC with Aspergillus fumigatus of 0.17 µg/mL (≈ 0.241 µM).

For the compound `CN(C/C=C/C#CC(C)(C)C)Cc1cccc2ccccc12` [TERBINAFINE], the figures for the MIC (against Trichophyton rubrum; in assay [6]) were under 0.078 µg/mL and 0.0312 µg/mL (≈ 0.107 µM), respectively.

Regarding `C=C1CC[C@H]2C(C)(C)CCC[C@]2(C)[C@H]1C/C=C(\C=O)CC=O` (mixture of isomers) [LABDADIENEDIAL], the IC50 was determined as 12 µg/mL with SNU1; 4.1 µg/mL in the assay on P388; 41.2 µg/mL in the assay with B16; 19.5 µg/mL in the assay on HeLa; 13.1 µg/mL with Vero [4]. In addition, the MIC against Fusarium oxysporum was 19.8 µg/mL; in the assay with Trichophyton rubrum it was 0.62 µg/mL; in [6], 1.24 µg/mL; in the assay with Aspergillus fumigatus it was 79.4 µg/mL. Besides, the “Selectivity Index” value in the assay with Vero [1] is given as 0.67. In addition, in the assay on KB, the EC50 came out at 40 µg/mL. Also, the outcome with Candida albicans [2], in the assay with Candida tropicalis [3], in the assay on Candida tropicalis [8], with Pichia kudriavzevii [9], with Candida parapsilosis [5] and with Candida albicans [10] was Active. The result with Candida parapsilosis [11] and in the assay with Pichia kudriavzevii [7] was Active. Further, the Activity in the assay with Human alphaherpesvirus 1 is listed as 100. The outcome in the assay on Aspergillus terreus and with Aspergillus flavus was inactive.

`C[C@@H]1[C@H](O)[C@@H](C)/C=C/C=C/C=C/C=C/C=C/C=C/C=C/[C@H](O[C@@H]2O[C@H](C)[C@@H](O)[C@H](N)[C@@H]2O)C[C@@H]2O[C@](O)(C[C@@H](O)C[C@@H](O)[C@H](O)CC[C@@H](O)C[C@@H](O)CC(=O)O[C@H]1C)C[C@H](O)[C@H]2C(=O)O` [AMPHOTERICIN B] had an MIC with Aspergillus fumigatus of 2 µg/mL (≈ 2.16 µM).

For the compound `C=C1CCC2C(C)(C)CCC[C@]2(C)[C@H]1CC=O` (stereo not given in full), the IC50 in the assay with SNU1 turned out to be 3.9 µg/mL (≈ 16.6 µM); in the assay with P388, 0.16 µg/mL (≈ 0.683 µM); in the assay on B16, 30.8 µg/mL (≈ 131 µM); with HeLa it was 2.6 µg/mL (≈ 11.1 µM); in the assay on Vero [4], 10.7 µg/mL (≈ 45.7 µM). Further, the MIC in the assay with Fusarium oxysporum is over 100 µg/mL; with Trichophyton rubrum, 31.5 µg/mL (≈ 134 µM); in assay [6], 31.5 µg/mL (≈ 134 µM); with Aspergillus fumigatus, over 100 µg/mL. Besides, the “Selectivity Index” value with Vero [1] is 4.11. For the same compound, the outcome in the assay on Candida albicans [2], with Candida tropicalis [3], in the assay on Candida parapsilosis [5] and in the assay on Pichia kudriavzevii [7] was inactive.

As to `C=C1CC[C@H]2C(C)(C)CCC[C@]2(C)[C@H]1C/C=C(/CC(=O)O)C(=O)O`, the MIC (against Fusarium oxysporum; with Trichophyton rubrum; in [6]; with Aspergillus fumigatus) was over 100 µg/mL each time. Further, the “Selectivity Index” value with Vero [1] came to 0.46. Further, the outcome in the assay with Candida albicans [2], in the assay on Candida tropicalis [3], in the assay with Candida parapsilosis [5] and in the assay with Pichia kudriavzevii [7] was inactive. Further, the IC50 with HeLa was found to be 84.5 µg/mL (≈ 253 µM); with Vero [4] it was 39 µg/mL (≈ 117 µM).

For the compound `C=C1CC[C@H]2C(C)(C)CCC[C@]2(C)[C@H]1C/C=C(/CC(=O)OC)C(=O)OC`, the MIC (in the assay on Fusarium oxysporum; in the assay on Trichophyton rubrum; in assay [6]; with Aspergillus fumigatus) was over 100 µg/mL throughout. Moreover, the “Selectivity Index” value with Vero [1] is 2.32. The outcome in the assay with Candida albicans [2], with Candida tropicalis [3], in the assay with Candida parapsilosis [5] and with Pichia kudriavzevii [7] was inactive. The results for the IC50 with HeLa and in the assay on Vero [4] were 14.5 µg/mL (≈ 40 µM) and 33.7 µg/mL (≈ 93 µM), respectively.

In the case of `C=C1CC[C@H]2C(C)(C)CCC[C@]2(C)[C@H]1C/C=C(\CO)CCO`, the MIC (in the assay on Fusarium oxysporum; against Trichophyton rubrum; in [6]; in the assay on Aspergillus fumigatus) was over 100 µg/mL throughout. Besides, in the assay with Vero [1], the “Selectivity Index” value was 0.42. For the same compound, the outcome with Candida albicans [2], in the assay on Candida tropicalis [3], in the assay on Candida parapsilosis [5] and with Pichia kudriavzevii [7] was inactive. Moreover, the IC50 with HeLa worked out at 91 µg/mL (≈ 297 µM); with Vero [4] it was 38 µg/mL (≈ 124 µM).

In the case of `C=C1CC[C@H]2C(C)(C)CCC[C@]2(C)[C@H]1CC(=O)N(C)OC`, the MIC against Fusarium oxysporum was over 100 µg/mL; against Trichophyton rubrum it was 50 µg/mL (≈ 170 µM); in assay [6] it was 19.8 µg/mL (≈ 67.5 µM); with Aspergillus fumigatus it was over 100 µg/mL. Moreover, the “Selectivity Index” value with Vero [1] amounted to 2.69. The result in the assay on Candida albicans [2], in the assay with Candida tropicalis [3], with Candida parapsilosis [5] and in the assay with Pichia kudriavzevii [7] was inactive. The IC50 in the assay on HeLa worked out at 11.7 µg/mL (≈ 39.9 µM); in the assay on Vero [4], 31.5 µg/mL (≈ 107 µM).

`CC[C@]1(O)C[C@H]2CN(CCc3c([nH]c4ccccc34)[C@@](C(=O)OC)(c3cc4c(cc3OC)N(C=O)[C@H]3[C@@](O)(C(=O)OC)[C@H](OC(C)=O)[C@]5(CC)C=CCN6CC[C@]43[C@@H]65)C2)C1` [VINCRISTINE]: the Selectivity Index in the assay on Vero [1] amounted to 22. For the same compound, the IC50 worked out at 0.05 µg/mL (≈ 0.0606 µM) in the assay on HeLa and 1.1 µg/mL (≈ 1.33 µM) with Vero [4].
